Measured values from ChEMBL document CHEMBL1122126, “Pyrazolo[3,4-d]pyrimidine ribonucleosides as anticoccidials. 2. Synthesis and activity of some nucleosides of 4-(alkylamino)-1H-pyrazolo[3, 4-d]pyrimidines” (1982).
≈ marks a conversion by molar mass, not a printed value.

What was measured:
Eimeria tenella [1] = assay: In vitro minimum inhibitory concentration for Eimeria tenella in embryonic chick liver cells; type: functional
Method in brief: (§1)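 E. tenella (Weybridge strain) was grown in cultured embryonic chick liver cells. The minimum inhibitory concentration against parasite growth was determined, and toxicity to the host cells was recorded alongside it.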

Gallus gallus [2] = assay: Compound tested in vivo for anti-coccidial activity which cleared number of chicks from parasite at 100 ppm in the diet; One chick out of five died and contained lesions due to parasite
Detroit 98 [3] = assay: Concentration that inhibited the growth of cultured human detroit 98 cells.; type: functional; details: read-out: ED50 (the source's name)
Method in brief: (§2)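 Cloned Detroit 98 cells (human sternal marrow, ATCC CCL 18.1 derivative) or cloned mouse L cells (C3H/AN connective tissue) were grown as monolayers in modified Eagle's medium at 36 °C in a humidified CO2 incubator. Cells were exposed for 70-76 h, and control cultures reached at least two doublings. Total counts were made by electronic counter on replicate cultures. ED50 is the molar concentration giving 50% of control growth, read from a plot.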

Eimeria tenella [4] = assay: Anti-coccidial activity which cleared number of chicks from parasite; type: functional
Method in brief: (§3)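 Week-old chicks were given a simultaneous infection of Eimeria tenella (Weybridge strain) and E. acervulina (Ongar strain). Compound was mixed into the diet at the stated ppm level. Activity against E. acervulina was judged from oocyst production at day 5. Treated-group weight gain was compared with controls.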

Gallus gallus [5] = species on record: Gallus gallus; assay: In vitro minimum inhibitory concentration for Eimeria tenella in embryonic chick liver cells; Toxic; type: functional; method in brief: as §1
L cells [6] = assay: Concentration that inhibited the growth of Mouse L cells.; type: functional; details: L929, read-out: ED50 (the source's name); method in brief: as §2
Gallus gallus [7] = assay: Compound tested in vivo for anti-coccidial activity which cleared number of chicks from parasite at 400 ppm in the diet; One chick out of five died and contained lesions due to parasite; type: functional
Gallus gallus [8] = assay: Compound tested in vivo for anti-coccidial activity which cleared number of chicks from parasite at 400 ppm in the diet; Chicks showed decreased weight gain; type: functional; method in brief: as §3
Gallus gallus [9] = assay: Compound tested in vivo for anti-coccidial activity which cleared number of chicks from parasite at 200 p.p.m. in the diet
Gallus gallus [10] = assay: Compound tested in vivo for anti-coccidial activity which cleared number of chicks from parasite at 400 ppm in the diet; type: functional; method in brief: as §3
Detroit 98 [11] = assay: Concentration that inhibited the growth of cultured human detroit 98 cells; type: functional; details: read-out: ED50 (the source's name); method in brief: as §2
L cells [12] = assay: Concentration that inhibited the growth of Mouse L cells; type: functional; details: L929, read-out: ED50 (the source's name); method in brief: as §2
Gallus gallus [13] = species on record: Gallus gallus; assay: In vitro minimum inhibitory concentration for Eimeria tenella in embryonic chick liver cells; Slightly toxic; type: functional; method in brief: as §1
Gallus gallus [14] = assay: Compound tested in vivo for anti-coccidial activity which cleared number of chicks from parasite at 25 p.p.m. in the diet; type: functional; method in brief: as §3

| Compound | MIC (Eimeria tenella [1]) [µg/mL] | No. of chicks (Eimeria tenella [4]) | also measured |
| --- | --- | --- | --- |
| CCCCCCCCNc1ncnc2c1cnn2C1O[C@H](CO)[C@@H](O)[C@H]1O (stereo not given in full) | 5 (≈ 13.2 µM) | – | No. of chicks (Gallus gallus [2]): 0 |
| Nc1ncnc2c1ncn2[C@@H]1O[C@H](CO)[C@@H](O)[C@H]1O [ADENOSINE] | – | 0 | EC50 (Detroit 98 [3]): 80 nM; MIC (Gallus gallus [5]): 20 µg/mL (≈ 74.8 µM); EC50 (L cells [6]): 0.3 µM |
| CNc1ncnc2c1cnn2C1O[C@H](CO)[C@@H](O)[C@H]1O (stereo not given in full) | 0.31 (≈ 1.1 µM) | 0 | – |
| OC[C@H]1OC(n2ncc3c(NCCc4ccccc4)ncnc32)[C@H](O)[C@@H]1O (stereo not given in full) | 5 (≈ 13.5 µM) | – | No. of chicks (Gallus gallus [2]): 0 |
| NNc1ncnc2c1cnn2C1O[C@H](CO)[C@@H](O)[C@H]1O (stereo not given in full) | 5 (≈ 17.7 µM) | – | EC50 (Detroit 98 [3]): 20000 nM; No. of chicks (Gallus gallus [7]): 0; EC50 (L cells [6]): 100 µM |
| CCCCCCNc1ncnc2c1cnn2C1O[C@H](CO)[C@@H](O)[C@H]1O (stereo not given in full) | 1.25 (≈ 3.56 µM) | 0 | – |
| CCN(CC)c1ncnc2c1cnn2C1O[C@H](CO)[C@@H](O)[C@H]1O (stereo not given in full) | 5 (≈ 15.5 µM) | – | No. of chicks (Gallus gallus [8]): 1 |
| OC[C@H]1OC(n2ncc3c(NCc4ccccc4)ncnc32)[C@H](O)[C@@H]1O (stereo not given in full) | 0.31 (≈ 0.867 µM) | 0 | – |
| CCCCN(CC)c1ncnc2c1cnn2C1O[C@H](CO)[C@@H](O)[C@H]1O (stereo not given in full) | 5 (≈ 14.2 µM) | 0 | – |
| CCCCCCN(CCCCCC)c1ncnc2c1cnn2C1O[C@H](CO)[C@@H](O)[C@H]1O (stereo not given in full) | > 20 | 1 | EC50 (Detroit 98 [3]): 50000 nM; EC50 (L cells [6]): 50 µM |
| CN(C)c1ncnc2c1cnn2C1O[C@H](CO)[C@@H](O)[C@H]1O (stereo not given in full) | 5 (≈ 16.9 µM) | – | No. of chicks (Gallus gallus [9]): 2 |
| CCCCNc1ncnc2c1cnn2C1O[C@H](CO)[C@@H](O)[C@H]1O (stereo not given in full) | 1.25 (≈ 3.87 µM) | 0 | – |
| CCNc1ncnc2c1cnn2C1O[C@H](CO)[C@@H](O)[C@H]1O (stereo not given in full) | 5 (≈ 16.9 µM) | – | No. of chicks (Gallus gallus [10]): 1 |
| O=C(Nc1ncnc2c1cnn2C1O[C@H](CO)[C@@H](O)[C@H]1O)c1ccccc1 (stereo not given in full) | – | 0 | EC50 (Detroit 98 [11]): > 100 µM; EC50 (L cells [12]): > 100 µM; MIC (Gallus gallus [5]): 5 µg/mL (≈ 13.5 µM) |
| O=c1[nH]cnc2c1cnn2[C@@H]1O[C@H](CO)[C@@H](O)[C@H]1O | 20 (≈ 74.6 µM) | – | No. of chicks (Gallus gallus [10]): 0 |
| OC[C@H]1OC(n2ncc3c(NC4CCCC4)ncnc32)[C@H](O)[C@@H]1O (stereo not given in full) | 0.31 (≈ 0.924 µM) | 5 | – |
| OC[C@H]1OC(n2ncc3c(N4CCOCC4)ncnc32)[C@H](O)[C@@H]1O (stereo not given in full) | – | – | MIC (Gallus gallus [13]): 20 µg/mL (≈ 59.3 µM); No. of chicks (Gallus gallus [10]): 0 |
| CC(C)=CCNc1ncnc2c1cnn2C1O[C@H](CO)[C@@H](O)[C@H]1O (stereo not given in full) | 5 (≈ 14.9 µM) | 0 | No. of chicks (Gallus gallus [14]): 0; EC50 (Detroit 98 [3]): 1500 nM; EC50 (L cells [6]): > 100 µM |
| OC[C@H]1OC(n2ncc3c(NCc4ccco4)ncnc32)[C@H](O)[C@@H]1O (stereo not given in full) | 0.31 (≈ 0.893 µM) | – | EC50 (Detroit 98 [3]): 300 nM; EC50 (L cells [6]): 3 µM |
